{"source": "ChEMBL document CHEMBL5724801", "about": "“EUbOPEN Chemogenomics Library - Multiplex” (2024)", "tested_on": "Fibroblast", "assay": "Multiplex assay against human fibroblast", "assay_type": "toxicity, cell-based", "outline": "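At seeding, live cells were stained with Hoechst33342, BioTracker Green Microtubule Cytoskeleton Dye, MitoTracker Red and Annexin V Alexa Fluor 680. After compound addition they were imaged on a CQ1 microscope at 37°C and 5% CO2, and CellPathfinder machine-learning gating sorted them into Hoechst high-intensity objects or normal cells, with normal cells further split into healthy, pyknosed or fragmented nuclei and pyknosed cells into mitotic or apoptotic. Tubulin, mitochondrial-mass and membrane-permeability phenotypes are given as per cents of cells with healthy nuclei.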", "key": {"[1]": {"conditions": "12 h, 1 µM, compound concentration 1 uM"}, "[2]": {"conditions": "12 h, 10 µM, compound concentration 10 uM"}, "[3]": {"conditions": "24 h, 1 µM, compound concentration 1 uM"}, "[4]": {"conditions": "24 h, 10 µM, compound concentration 10 uM"}, "[5]": {"conditions": "48 h, 1 µM, compound concentration 1 uM"}, "[6]": {"conditions": "48 h, 10 µM, compound concentration 10 uM"}}, "note": "“And” between values parts separate entries of the source, which are not always exact repeats. Identical values can stand only once.", "data": [{"compound": "O=C(O)CCC/C=C\\CC1C(O)CC(O)C1/C=C/C(O)COc1cccc(Cl)c1", "note": "(stereo unspecified) [CLOPROSTENOL]", "values": [{"measurement": "Population Apoptotic (%)", "setting": "[1]", "value": "41% and 20%"}, {"measurement": "Population Fragmented Nuclei (%)", "setting": "[1]", "value": "15% and 22%"}, {"measurement": "Population Healthy Nuclei (%)", "setting": "[1]", "value": "68% and 52%"}, {"measurement": "Population Hoechst High Intensity Objects (%)", "setting": "[1]", "value": "0% and 2%"}, {"measurement": "Population Membrane Permeable-Phenotype (%)", "setting": "[1]", "value": "0% and 8%"}, {"measurement": "Population Mitochondria Different-Phenotype (%)", "setting": "[1]", "value": 2, "unit": "%"}, {"measurement": "Population Mitotic Cells (%)", "setting": "[1]", "value": "58% and 80%"}, {"measurement": "Population Normal (%)", "setting": "[1]", "value": "100% and 97%"}, {"measurement": "Population Pyknosed Nuclei (%)", "setting": "[1]", "value": "15% and 25%"}, {"measurement": "Population Tubulin-Different-Phenotype (%)", "setting": "[1]", "value": "22% and 52%"}, {"measurement": "Total Cell Count", "setting": "[1]", "value": "153 and 141"}, {"measurement": "Population Apoptotic (%)", "setting": "[2]", "value": "38% and 23%"}, {"measurement": "Population Fragmented Nuclei (%)", "setting": "[2]", "value": 23, "unit": "%"}, {"measurement": "Population Healthy Nuclei (%)", "setting": "[2]", "value": "58% and 43%"}, {"measurement": "Population Hoechst High Intensity Objects (%)", "setting": "[2]", "value": "12% and 4%"}, {"measurement": "Population Membrane Permeable-Phenotype (%)", "setting": "[2]", "value": "0% and 11%"}, {"measurement": "Population Mitochondria Different-Phenotype (%)", "setting": "[2]", "value": "4% and 9%"}, {"measurement": "Population Mitotic Cells (%)", "setting": "[2]", "value": "61% and 76%"}, {"measurement": "Population Normal (%)", "setting": "[2]", "value": "87% and 95%"}, {"measurement": "Population Pyknosed Nuclei (%)", "setting": "[2]", "value": "18% and 34%"}, {"measurement": "Population Tubulin-Different-Phenotype (%)", "setting": "[2]", "value": "31% and 53%"}, {"measurement": "Total Cell Count", "setting": "[2]", "value": "212 and 105"}, {"measurement": "Population Apoptotic (%)", "setting": "[3]", "value": "41% and 18%"}, {"measurement": "Population Fragmented Nuclei (%)", "setting": "[3]", "value": "19% and 27%"}, {"measurement": "Population Healthy Nuclei (%)", "setting": "[3]", "value": "62% and 49%"}, {"measurement": "Population Hoechst High Intensity Objects (%)", "setting": "[3]", "value": "0% and 3%"}, {"measurement": "Population Membrane Permeable-Phenotype (%)", "setting": "[3]", "value": "1% and 7%"}, {"measurement": "Population Mitochondria Different-Phenotype (%)", "setting": "[3]", "value": "3% and 5%"}, {"measurement": "Population Mitotic Cells (%)", "setting": "[3]", "value": "58% and 81%"}, {"measurement": "Population Normal (%)", "setting": "[3]", "value": "99% and 96%"}, {"measurement": "Population Pyknosed Nuclei (%)", "setting": "[3]", "value": "18% and 23%"}, {"measurement": "Population Tubulin-Different-Phenotype (%)", "setting": "[3]", "value": "26% and 53%"}, {"measurement": "Total Cell Count", "setting": "[3]", "value": "161 and 144"}, {"measurement": "Population Apoptotic (%)", "setting": "[4]", "value": "41% and 59%"}, {"measurement": "Population Fragmented Nuclei (%)", "setting": "[4]", "value": "24% and 28%"}, {"measurement": "Population Healthy Nuclei (%)", "setting": "[4]", "value": "57% and 50%"}, {"measurement": "Population Hoechst High Intensity Objects (%)", "setting": "[4]", "value": "12% and 3%"}, {"measurement": "Population Membrane Permeable-Phenotype (%)", "setting": "[4]", "value": "2% and 7%"}, {"measurement": "Population Mitochondria Different-Phenotype (%)", "setting": "[4]", "value": 3, "unit": "%"}, {"measurement": "Population Mitotic Cells (%)", "setting": "[4]", "value": "58% and 40%"}, {"measurement": "Population Normal (%)", "setting": "[4]", "value": "87% and 96%"}, {"measurement": "Population Pyknosed Nuclei (%)", "setting": "[4]", "value": "18% and 21%"}, {"measurement": "Population Tubulin-Different-Phenotype (%)", "setting": "[4]", "value": "24% and 57%"}, {"measurement": "Total Cell Count", "setting": "[4]", "value": "218 and 107"}, {"measurement": "Population Apoptotic (%)", "setting": "[5]", "value": "65% and 36%"}, {"measurement": "Population Fragmented Nuclei (%)", "setting": "[5]", "value": "21% and 37%"}, {"measurement": "Population Healthy Nuclei (%)", "setting": "[5]", "value": "59% and 43%"}, {"measurement": "Population Hoechst High Intensity Objects (%)", "setting": "[5]", "value": "2% and 3%"}, {"measurement": "Population Membrane Permeable-Phenotype (%)", "setting": "[5]", "value": "2% and 12%"}, {"measurement": "Population Mitochondria Different-Phenotype (%)", "setting": "[5]", "value": "2% and 10%"}, {"measurement": "Population Mitotic Cells (%)", "setting": "[5]", "value": "34% and 64%"}, {"measurement": "Population Normal (%)", "setting": "[5]", "value": "97% and 96%"}, {"measurement": "Population Pyknosed Nuclei (%)", "setting": "[5]", "value": "19% and 18%"}, {"measurement": "Population Tubulin-Different-Phenotype (%)", "setting": "[5]", "value": "25% and 63%"}, {"measurement": "Total Cell Count", "setting": "[5]", "value": "156 and 137"}, {"measurement": "Population Apoptotic (%)", "setting": "[6]", "value": "46% and 55%"}, {"measurement": "Population Fragmented Nuclei (%)", "setting": "[6]", "value": "25% and 41%"}, {"measurement": "Population Healthy Nuclei (%)", "setting": "[6]", "value": "57% and 49%"}, {"measurement": "Population Hoechst High Intensity Objects (%)", "setting": "[6]", "value": "13% and 8%"}, {"measurement": "Population Membrane Permeable-Phenotype (%)", "setting": "[6]", "value": "0% and 4%"}, {"measurement": "Population Mitochondria Different-Phenotype (%)", "setting": "[6]", "value": "2% and 4%"}, {"measurement": "Population Mitotic Cells (%)", "setting": "[6]", "value": "53% and 44%"}, {"measurement": "Population Normal (%)", "setting": "[6]", "value": "86% and 91%"}, {"measurement": "Population Pyknosed Nuclei (%)", "setting": "[6]", "value": "16% and 9%"}, {"measurement": "Population Tubulin-Different-Phenotype (%)", "setting": "[6]", "value": "30% and 61%"}, {"measurement": "Total Cell Count", "setting": "[6]", "value": "205 and 108"}]}]}
